Data set [1] deals with MV4-11. As to the kind of experiment: Induction of apoptosis in human MV4-11 cells assessed as late apoptotic cells at 1 uM after 48 hrs in presence of 0.3 uM RAPA by Annexin V-FITC/propidium iodide staining-based flow cytometric analysis (reference value: 5.03%). In kind it is functional. For orientation: Flow cytometry measures light scatter and fluorescence of single cells or particles in a stream.

The test system of data set [2] is MM1.S. The data set is described as follows: Induction of apoptosis in human MM1S cells assessed as early apoptotic cells at 1 uM after 48 hrs in presence of 0.3 uM RAPA by Annexin V-FITC/propidium iodide staining-based flow cytometric analysis (reference value: 0.38%). In kind it is functional.
The test system of data set [3] is MM1.S. The data set is described as follows: Induction of apoptosis in human MM1S cells assessed as necrotic cells at 1 uM after 48 hrs in presence of 0.3 uM RAPA by Annexin V-FITC/propidium iodide staining-based flow cytometric analysis (reference value: 0.32%). In kind it is functional.
Data set [4] has as its system MV4-11. As to the kind of experiment: Induction of apoptosis in human MV4-11 cells assessed as early apoptotic cells at 1 uM after 48 hrs in presence of 0.3 uM RAPA by Annexin V-FITC/propidium iodide staining-based flow cytometric analysis (reference value: 10.7%). The format is functional.
Data set [5] in a line: Toxicity against NOD/SCID mouse xenografted with human MM1S cells assessed as mouse survival at 50 mg/kg, po qd administered for 10 days co-treated with 25 mg/kg RAPA. The format is organism-based. The following applies: in vivo, 240 h. An outline of the steps: (§1)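 MM1S s.c. xenograft: 10^7 cells in serum-free RPMI 1640, right flank, female NOD/SCID mice aged 5-6 weeks, randomised at 100-200 mm3 (n=6 per group). Oral daily dosing used physiological saline with 2.5% DMSO and 10% cyclodextrin, pH 9; the combination was given as a suspension. Caliper measurements were taken every 2 days. Survivors were counted.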
A general note: A xenograft is tissue or cells of one species grown in another, often human tumour cells in immunodeficient mice.

In data set [6] the test system is MM1.S. As to the kind of experiment: Induction of apoptosis in human MM1S cells assessed as viable cells at 1 uM after 48 hrs in presence of 0.3 uM RAPA by Annexin V-FITC/propidium iodide staining-based flow cytometric analysis (reference value: 98.9%). In kind it is functional.
Data set [7] relates to MV4-11. As to the kind of experiment: Induction of apoptosis in human MV4-11 cells assessed as necrotic cells at 1 uM after 48 hrs in presence of 0.3 uM RAPA by Annexin V-FITC/propidium iodide staining-based flow cytometric analysis (reference value: 0.17%). The format is functional.
Data set [8] relates to MM1.S. The data set is described as follows: Induction of apoptosis in human MM1S cells assessed as late apoptotic cells at 1 uM after 48 hrs in presence of 0.3 uM RAPA by Annexin V-FITC/propidium iodide staining-based flow cytometric analysis (reference value: 0.42%). The format is functional.
Data set [9] can be described thus: Toxicity against NOD/SCID mouse xenografted with human MM1S cells assessed as mouse survival at 50 mg/kg, po qd administered for 10 days. The format is organism-based. The following applies: in vivo, 240 h. An outline of the steps:
as §1

Data set [10] has as its system MM1.S. As to the kind of experiment: Induction of apoptosis in human MM1S cells assessed as early apoptotic cells at 1 uM after 48 hrs by Annexin V-FITC/propidium iodide staining-based flow cytometric analysis (reference value: 0.38%). In kind it is functional.
Data set [11] concerns MV4-11. The data set is described as follows: Induction of apoptosis in human MV4-11 cells assessed as viable cells at 1 uM after 48 hrs by Annexin V-FITC/propidium iodide staining-based flow cytometric analysis (reference value: 84.1%). The format is functional.
In data set [12] the test system is MV4-11. As to the kind of experiment: Induction of apoptosis in human MV4-11 cells assessed as late apoptotic cells at 1 uM after 48 hrs by Annexin V-FITC/propidium iodide staining-based flow cytometric analysis (reference value: 5.03%). In kind it is functional.
Data set [13] relates to MM1.S. As to the kind of experiment: Induction of apoptosis in human MM1S cells assessed as late apoptotic cells at 1 uM after 48 hrs by Annexin V-FITC/propidium iodide staining-based flow cytometric analysis (reference value: 0.42%). In kind it is functional.
In data set [14] the test system is MM1.S. The data set is described as follows: Induction of apoptosis in human MM1S cells assessed as necrotic cells at 1 uM after 48 hrs by Annexin V-FITC/propidium iodide staining-based flow cytometric analysis (reference value: 0.32%). The format is functional.
The subject of data set [15] is MV4-11. The data set is described as follows: Induction of apoptosis in human MV4-11 cells assessed as necrotic cells at 1 uM after 48 hrs by Annexin V-FITC/propidium iodide staining-based flow cytometric analysis (reference value: 0.17%). The format is functional.
Data set [16] concerns MM1.S. As to the kind of experiment: Induction of apoptosis in human MM1S cells assessed as viable cells at 1 uM after 48 hrs by Annexin V-FITC/propidium iodide staining-based flow cytometric analysis (reference value: 98.9%). The format is functional.
The subject of data set [17] is MV4-11. As to the kind of experiment: Induction of apoptosis in human MV4-11 cells assessed as viable cells at 1 uM after 48 hrs in presence of 0.3 uM RAPA by Annexin V-FITC/propidium iodide staining-based flow cytometric analysis (reference value: 84.1%). The format is functional.
For data set [18], the system named is MV4-11. The data set is described as follows: Induction of apoptosis in human MV4-11 cells assessed as early apoptotic cells at 1 uM after 48 hrs by Annexin V-FITC/propidium iodide staining-based flow cytometric analysis (reference value: 10.7%). The format is functional.
For data set [19], the system named is MM1.S. The data set is described as follows: Antitumor activity against human MM1S cells xenografted in NOD/SCID mouse assessed as tumor growth inhibition at 25 mg/kg, po qd administered for 10 days and measured every 2 days post last dose in presence of 50 mg/kg SAHA by caliper method relative to control.
Data set [20] concerns the target T1, Serine/threonine-protein kinase mTOR (Homo sapiens, UniProt P42345). The following applies: MV4-11, 1 to 10 uM.
Data set [21] deals with MV4-11. The data set is described as follows: Antiproliferative activity against human MV4-11 cells after 72 hrs by MTT assay. The format is functional, cell-based. The following applies: MV4-11, 72 h. (Formazan colour is commonly taken as a measure of viable cells.)
The test system of data set [22] is OCI-AML-3. The data set is described as follows: Antiproliferative activity against human OCI-AML3 cells after 72 hrs by MTT assay. The following applies: OCI-AML-3, 72 h. In kind it is functional, cell-based.
Data set [23] deals with MV4-11. The data set is described as follows: Induction of apoptosis in human MV4-11 cells assessed as early apoptotic cells at 0.3 uM after 48 hrs in presence of 1 uM SAHA by Annexin V-FITC/propidium iodide staining-based flow cytometric analysis (reference value: 10.7%). The format is functional.
The nature of data set [24]: Toxicity against NOD/SCID mouse xenografted with human MM1S cells assessed as mouse survival at 25 mg/kg, po qd administered for 10 days co-treated with 50 mg/kg SAHA. In kind it is organism-based. The following applies: in vivo, 240 h. In short, it runs like this:
as §1

In data set [25] the test system is MV4-11. As to the kind of experiment: Induction of apoptosis in human MV4-11 cells assessed as necrotic cells at 0.3 uM after 48 hrs in presence of 1 uM SAHA by Annexin V-FITC/propidium iodide staining-based flow cytometric analysis (reference value: 0.17%). The format is functional.
In data set [26] the test system is MM1.S. The data set is described as follows: Induction of apoptosis in human MM1S cells assessed as late apoptotic cells at 0.3 uM after 48 hrs in presence of 1 uM SAHA by Annexin V-FITC/propidium iodide staining-based flow cytometric analysis (reference value: 0.42%). In kind it is functional.
Data set [27] has as its system MM1.S. The data set is described as follows: Induction of apoptosis in human MM1S cells assessed as early apoptotic cells at 0.3 uM after 48 hrs in presence of 1 uM SAHA by Annexin V-FITC/propidium iodide staining-based flow cytometric analysis (reference value: 0.38%). In kind it is functional.
Data set [28] deals with OCI-AML2. As to the kind of experiment: Antiproliferative activity against human OCI-AML2 cells after 72 hrs by MTT assay. The following applies: OCI-AML2, 72 h. In kind it is functional, cell-based.
The subject of data set [29] is MM1.S. The data set is described as follows: Induction of apoptosis in human MM1S cells assessed as viable cells at 0.3 uM after 48 hrs in presence of 1 uM SAHA by Annexin V-FITC/propidium iodide staining-based flow cytometric analysis (reference value: 98.9%). The format is functional.
In data set [30] the test system is MM1.S. As to the kind of experiment: Induction of apoptosis in human MM1S cells assessed as necrotic cells at 0.3 uM after 48 hrs in presence of 1 uM SAHA by Annexin V-FITC/propidium iodide staining-based flow cytometric analysis (reference value: 0.32%). The format is functional.
The target in data set [31] is T1, Serine/threonine-protein kinase mTOR. The following applies: MV4-11, 10 uM.
Data set [32] relates to MV4-11. As to the kind of experiment: Induction of apoptosis in human MV4-11 cells assessed as viable cells at 0.3 uM after 48 hrs in presence of 1 uM SAHA by Annexin V-FITC/propidium iodide staining-based flow cytometric analysis (reference value: 84.1%). The format is functional.
Data set [33] has as its target T1, Serine/threonine-protein kinase mTOR. The following applies: MV4-11, 1 to 10 uM. This is another data set of the same source.
The subject of data set [34] is MV4-11. As to the kind of experiment: Induction of apoptosis in human MV4-11 cells assessed as late apoptotic cells at 0.3 uM after 48 hrs in presence of 1 uM SAHA by Annexin V-FITC/propidium iodide staining-based flow cytometric analysis (reference value: 5.03%). The format is functional.

Each structure is given as a SMILES string. Activity calls are given as the source filed them. No cut-off for these calls is given here.

The text below walks through data of ChEMBL document CHEMBL4411315, “Discovery of Novel Dual Histone Deacetylase and Mammalian Target of Rapamycin Target Inhibitors as a Promising Strategy for Cancer Therapy” (J Med Chem, 2019).

Consider `O=C(CCCCCCC(=O)Nc1ccccc1)NO` [VORINOSTAT], for which the Activity in [1] is on record as 42.4%; in data set [2], 15%; in [3] it was 1.74%; in data set [4] it was 37%; in [5], “Non-Toxic”; in data set [6], 53.6%. Besides, the Activity in data set [7] is listed as 3.48%; in data set [8], 29.7%; in data set [9], “Non-Toxic”; in [10], 9.68%; in data set [11], 18.6%; in data set [12], 37.9%. Besides, the Activity is recorded as 11.8% in [13]; 3.04% in data set [14]; 3.51% in data set [15]; 75.4% in data set [16]; 17.1% in data set [17]; 40% in data set [18].
For `CO[C@H]1C[C@@H]2CC[C@@H](C)[C@@](O)(O2)C(=O)C(=O)N2CCCC[C@H]2C(=O)O[C@H]([C@H](C)C[C@@H]2CC[C@@H](O)[C@H](OC)C2)CC(=O)[C@H](C)/C=C(\C)[C@@H](O)[C@@H](OC)C(=O)[C@H](C)C[C@H](C)/C=C/C=C/C=C/1C` [SIROLIMUS], in data set [19], the inhibition of tumour growth (TGI) (commonly the reduction of tumour growth relative to the control group) is given as 73.8%. Also, the inhibition entry in data set [20], in data set [31] and in data set [33] was “Active” in each case. Moreover, the IC50 in data set [21], in data set [22] and in [28] was greater than 500 nM each time. For the same compound, the Activity in data set [23] is 37%; in data set [24], “Non-Toxic”; in data set [25] it was 3.48%; in data set [26] it was 29.7%; in data set [27], 15%; in data set [29], 53.6%. Moreover, the Activity in data set [30] is recorded as 1.74%; in data set [10], 0.45%; in [32], 17.1%; in [12], 5.77%; in data set [13], 2.81%; in [14], 0.47%. For the same compound, the results for the Activity in [15], in [34] and in data set [18] were 0.6%, 42.4% and 15.3%, respectively. For the same compound, the viability at 1 µM in data set [11] (Homo sapiens, MV4-11, 48 h, read-out: Activity) was found to be 78.3%; in data set [16] (Homo sapiens, MM1.S, 48 h, read-out: Activity) it was 96.3%.
